One molecule from ChEMBL document CHEMBL4364267, “Hydrogen sulfide donating ent-kaurane and spirolactone-type 6,7-seco-ent-kaurane derivatives: Design, synthesis and antiproliferative properties” (Eur J Med Chem, 2019) can be followed below.

Structures are written as SMILES. Active and inactive are the calls of the source. No cut-off for these calls is given here.

In data set [1] the test system is Bel-7402. In words: Induction of apoptosis in human Bel7402 cells assessed as late apoptotic cells at 0.90 uM after 48 hrs by Annexin V-FITC/propidium iodide staining based flow cytometry (reference value: 0.68%). It counts as functional. In a few lines:
(§1)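 Bel-7402 cells in 6-well plates treated with 0, 0.45, 0.90 or 1.80 μM, washed twice with PBS and resuspended in annexin V binding buffer. Stained with annexin V-FITC and PI for 15 min at room temperature in the dark, then analysed by flow cytometry. Methods state 24 h exposure; the figure legend states 48 h.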

A further data set deals with K562. In words: Antiproliferative activity against human K562 cells assessed as reduction in cell viability after 72 hrs by MTT assay. It counts as functional, cell-based. Conditions: K562, 72 h. In short, it runs like this: (§2)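 MTT assay over 72 h, compounds at 64, 16, 4, 1, 0.25, 0.0625 and 0.015625 μM. MTT solution (5 mg/mL) and DMSO added afterwards, 10 min at room temperature, absorbance read at 490 nm. IC50 calculated as the mean ± SD of three independent experiments.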
In general terms: Tetrazolium assays rely on reduction of a dye to a coloured formazan, in cell work by metabolically active cells.

In data set [2] the test system is Bel-7402. Nature of the data set: Induction of apoptosis in human Bel7402 cells assessed as increase in Bax expression at 0.90 to 1.80 uM after 48 hrs by Western blot analysis. It counts as functional, cell-based. On the technique in general: A western blot detects proteins with antibodies after separation by electrophoresis.
Data set [3] has as its system Bel-7402. In words: Induction of mitochondrial membrane potential loss in human Bel7402 cells assessed as cell population with mitochondrial membrane potential collapse at 0.45 uM after 48 hrs by JC1 staining-based flow cytometry analysis (reference value: 1.28%). Type of data set: functional. In short, it runs like this:
(§3)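 Bel-7402 cells in 6-well plates exposed for 48 h to 0, 0.45, 0.90 or 1.80 μM, DMSO as vehicle. Washed with PBS and stained with JC-1 at room temperature in the dark. Cells with collapsed membrane potential counted by flow cytometry.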
In general terms: In flow cytometry, cells or beads pass a laser one at a time.

The test system of data set [4] is Bel-7402. Nature of the data set: Cell cycle arrest in human Bel7402 cells assessed as accumulation of cells at G2 phase at 0.90 uM after 48 hrs by propidium iodide/RNase staining based flow cytometric analysis (reference value: 29.97%). Type of data set: functional.
Data set [5] relates to Bel-7402. In words: Induction of apoptosis in human Bel7402 cells assessed as viable cells at 0.90 uM after 48 hrs by Annexin V-FITC/propidium iodide staining based flow cytometry (reference value: 97.22%). Type of data set: functional. Conditions: Bel-7402, 48 h, read-out: Activity. In a few lines:
as §1

The next data set relates to SGC-7901. In words: Antiproliferative activity against human SGC7901 cells assessed as reduction in cell viability after 72 hrs by MTT assay. It counts as functional, cell-based. Conditions: SGC-7901, 72 h. In a few lines:
as §2

In data set [6] the test system is Bel-7402. Nature of the data set: Induction of morphological changes in human Bel7402 cells assessed as chromatin shrinkage at 0.45 to 1.80 uM after 48 hrs by Hoechst 33258 staining-based fluorescent microscopic analysis. It counts as functional, cell-based. In a few lines: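 Bel-7402 cells cultured 24 h in 6-well plates at 37 °C, then exposed 48 h to 0, 0.45, 0.90 or 1.80 μM. Harvested by mild trypsinization and washed twice with PBS. Stained with Hoechst 33258 (2 mg/mL) for 15 min at room temperature in the dark, washed, and viewed by fluorescence microscopy.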

In data set [7] the test system is Bel-7402. In words: Induction of apoptosis in human Bel7402 cells assessed as early apoptotic cells at 0.90 uM after 48 hrs by Annexin V-FITC/propidium iodide staining based flow cytometry (reference value: 2.09%). Type of data set: functional. In short, it runs like this: as §1
Data set [8] concerns Bel-7402. In words: Induction of mitochondrial membrane potential loss in human Bel7402 cells assessed as cell population with mitochondrial membrane potential collapse at 0.90 uM after 48 hrs by JC1 staining-based flow cytometry analysis (reference value: 1.28%). Type of data set: functional. In a few lines: as §3
The test system of data set [9] is Bel-7402. In words: Cell cycle arrest in human Bel7402 cells assessed as accumulation of cells at S phase at 0.45 uM after 48 hrs by propidium iodide/RNase staining based flow cytometric analysis (reference value: 39.09%). It counts as functional.
In data set [10] the test system is Bel-7402. Nature of the data set: Cell cycle arrest in human Bel7402 cells assessed as accumulation of cells at G2 phase at 1.80 uM after 48 hrs by propidium iodide/RNase staining based flow cytometric analysis (reference value: 29.97%). It counts as functional.
Data set [11] has as its system Bel-7402. Nature of the data set: Induction of mitochondrial membrane potential loss in human Bel7402 cells assessed as cell population with intact mitochondrial membrane potential at 0.90 uM after 48 hrs by JC1 staining-based flow cytometry analysis (reference value: 98.67%). Type of data set: functional. In a few lines:
as §3

In data set [12] the test system is Bel-7402. In words: Induction of apoptosis in human Bel7402 cells assessed as reduction in Bcl-2 expression at 0.90 to 1.80 uM after 48 hrs by Western blot analysis. It counts as functional, cell-based.
Data set [13] relates to Bel-7402. Nature of the data set: Antiproliferative activity against human Bel7402 cells assessed as reduction in cell viability after 72 hrs by MTT assay. Conditions: Bel-7402, 72 h. It counts as functional, cell-based. In short, it runs like this:
as §2

Another data set concerns L02. Nature of the data set: Cytotoxicity against human L02 cells assessed as reduction in cell viability after 72 hrs by MTT assay. It counts as cell-based. Conditions: L02, 72 h. In short, it runs like this: as §2
For data set [14], the system named is Bel-7402. In words: Induction of mitochondrial membrane potential loss in human Bel7402 cells assessed as cell population with mitochondrial membrane potential collapse at 1.80 uM after 48 hrs by JC1 staining-based flow cytometry analysis (reference value: 1.28%). It counts as functional. In short, it runs like this: as §3
Data set [15] in a line: Selectivity index, ratio of IC50 for human L02 cells to IC50 for human Bel7402 cells after 72 hrs by MTT assay. Type of data set: toxicity. Conditions: L02 cells versus Bel7402 cells, read-out: Ratio IC50.
Data set [16] has as its system Bel-7402. Nature of the data set: Induction of apoptosis in human Bel7402 cells after 48 hrs by Annexin V-FITC/propidium iodide staining based assay. It counts as functional, cell-based. In short, it runs like this: as §1
Data set [17] relates to Bel-7402. In words: Induction of mitochondrial membrane potential loss in human Bel7402 cells assessed as cell population with intact mitochondrial membrane potential at 0.45 uM after 48 hrs by JC1 staining-based flow cytometry analysis (reference value: 98.67%). It counts as functional. In a few lines: as §3
Data set [18] has as its system Bel-7402. Nature of the data set: Cell cycle arrest in human Bel7402 cells assessed as accumulation of cells at G1 phase at 0.90 uM after 48 hrs by propidium iodide/RNase staining based flow cytometric analysis (reference value: 30.95%). Type of data set: functional.
The subject of data set [19] is Bel-7402. Nature of the data set: Cell cycle arrest in human Bel7402 cells assessed as accumulation of cells at G1 phase at 0.45 uM after 48 hrs by propidium iodide/RNase staining based flow cytometric analysis (reference value: 30.95%). Type of data set: functional.
A short description of data set [20]: Selectivity index, ratio of IC50 for human PBMC to IC50 for human Bel7402 cells after 72 hrs by MTT assay. It counts as toxicity. Conditions: PBMC versus Bel7402 cells, read-out: Ratio IC50.

As usually defined, the IC50 is the point on the concentration scale where inhibition reaches its midpoint. With `C=C1C(=O)[C@@]23C(=O)OC[C@]4(C(=O)CCC(C)(C)[C@H]4C=O)[C@@H]2CC[C@@H]1[C@H]3OC(=O)CCCC(=O)Oc1ccc(-c2cc(=S)ss2)cc1`, the Activity stood at 12.3% in the data set with Bel-7402 [1]; 18.48% in the data set on Bel-7402 [3]; 19.81% in the data set on Bel-7402 [4]; 15.17% in the data set with Bel-7402 [7]; 30.96% with Bel-7402 [8]; 40.42% in the data set on Bel-7402 [9]. For the same molecule, the Activity in the data set with Bel-7402 [10] is 15.91%; with Bel-7402 [11] it was 69.04%; in the data set with Bel-7402 [14], 58.59%; with Bel-7402 [16] it was “Dose-dependent effect”; with Bel-7402 [17], 81.5%; in the data set on Bel-7402 [18], 42.3%. Moreover, the Activity in the data set with Bel-7402 [19] is given as 37.37%. Moreover, the IC50 was found to be 1010 nM in the data set on K562, 4360 nM in the data set with SGC-7901, 880 nM in the data set with Bel-7402 [13] and 20800 nM in the data set on L02. For the same molecule, the result with Bel-7402 [2], in the data set on Bel-7402 [6] and with Bel-7402 [12] was Active. The viability at 0.9 µM in the data set on Bel-7402 [5] worked out at 72.5%. Moreover, the selectivity ratio at 72 h in data set [15] and in data set [20] was 24 each time.
